Assay results from article PMC9444296 (Investigative Radiology, 2022).
“Also recorded” adds a separate entry of the source.

Assays:
CYP2B6 = CYP2B6 (Homo sapiens, UniProt P20813); details: 0.01, 0.1, 1, 10, and 100 μM, pooled human liver microsomes 0.5 mg/mL
BCRP = BCRP (Homo sapiens, UniProt Q9UNQ0); assay: BCRP inhibition, membrane vesicles; format: in vitro ADME; details: 1, 5, 10, 50, and 100 μM
OATP1B3 = OATP1B3 (Homo sapiens, UniProt Q9NPD5); assay: OATP1B3 inhibition, HEK293 cells; format: in vitro ADME; details: 1, 5, 10, 50, and 100 μM
OATP1B3, sequence (Q9NPD5 whole entry): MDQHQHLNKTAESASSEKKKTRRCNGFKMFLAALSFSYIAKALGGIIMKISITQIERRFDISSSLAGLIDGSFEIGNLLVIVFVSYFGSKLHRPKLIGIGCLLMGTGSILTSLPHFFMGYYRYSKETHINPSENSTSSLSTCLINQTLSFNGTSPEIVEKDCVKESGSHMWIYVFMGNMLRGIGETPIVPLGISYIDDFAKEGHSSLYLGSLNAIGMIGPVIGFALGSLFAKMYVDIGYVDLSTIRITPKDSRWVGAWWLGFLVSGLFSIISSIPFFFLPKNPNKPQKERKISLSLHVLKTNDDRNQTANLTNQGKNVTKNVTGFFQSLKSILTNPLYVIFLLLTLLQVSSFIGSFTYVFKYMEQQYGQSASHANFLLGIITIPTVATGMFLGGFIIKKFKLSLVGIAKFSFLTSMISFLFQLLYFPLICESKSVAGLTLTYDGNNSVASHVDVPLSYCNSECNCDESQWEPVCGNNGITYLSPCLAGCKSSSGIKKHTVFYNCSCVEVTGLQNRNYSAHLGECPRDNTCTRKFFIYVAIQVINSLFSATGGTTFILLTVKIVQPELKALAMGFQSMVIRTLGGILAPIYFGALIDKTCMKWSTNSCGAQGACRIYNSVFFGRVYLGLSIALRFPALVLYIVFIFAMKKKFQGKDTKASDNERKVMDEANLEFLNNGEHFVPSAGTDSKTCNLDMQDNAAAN

CYP2C19 = CYP2C19 (Homo sapiens, UniProt P33261); assay: CYP2C19 inhibition in human liver microsomes; format: in vitro ADME; details: 0.01, 0.1, 1, 10, and 100 μM, pooled human liver microsomes 0.5 mg/mL
CYP2C19, sequence (P33261 whole entry): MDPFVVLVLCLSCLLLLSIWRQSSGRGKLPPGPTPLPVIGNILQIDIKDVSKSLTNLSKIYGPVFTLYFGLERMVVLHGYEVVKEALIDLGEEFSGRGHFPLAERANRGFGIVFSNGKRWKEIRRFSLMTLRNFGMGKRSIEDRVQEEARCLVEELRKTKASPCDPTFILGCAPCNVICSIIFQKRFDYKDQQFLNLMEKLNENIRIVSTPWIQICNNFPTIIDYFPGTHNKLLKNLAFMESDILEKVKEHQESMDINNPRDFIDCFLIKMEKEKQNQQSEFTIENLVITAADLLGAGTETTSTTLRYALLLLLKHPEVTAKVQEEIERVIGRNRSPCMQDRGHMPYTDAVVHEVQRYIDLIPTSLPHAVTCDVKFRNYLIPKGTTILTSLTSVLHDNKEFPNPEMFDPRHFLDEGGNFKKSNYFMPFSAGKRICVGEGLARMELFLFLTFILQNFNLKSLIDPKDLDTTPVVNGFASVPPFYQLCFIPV

[1] = test system: LNCaP human prostate tumors; assay: Contrast-enhanced MRI of LNCaP prostate tumor xenografts in rats; format: in vivo, rat; details: 3 T, n = 3
Method in brief: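 Male rats carried subcutaneous flank xenografts of 4 × 10⁶ PC3 or 8 × 10⁶ LNCaP cells in Matrigel-PBS (1:1) and were imaged once tumours exceeded 100 mm³. Scans used 1 mm slices, 2 averages and a 128 × 128 matrix. The same tumour-bearing rats were reused across agents and doses, with a clinical Gd agent at 0.1 mmol Gd/kg as comparator.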

OCT2 = OCT2 (Homo sapiens, UniProt O15244); assay: OCT2 inhibition, HEK293 cells; format: in vitro ADME; details: 1, 5, 10, 50, and 100 μM
OCT2, sequence (O15244 whole entry): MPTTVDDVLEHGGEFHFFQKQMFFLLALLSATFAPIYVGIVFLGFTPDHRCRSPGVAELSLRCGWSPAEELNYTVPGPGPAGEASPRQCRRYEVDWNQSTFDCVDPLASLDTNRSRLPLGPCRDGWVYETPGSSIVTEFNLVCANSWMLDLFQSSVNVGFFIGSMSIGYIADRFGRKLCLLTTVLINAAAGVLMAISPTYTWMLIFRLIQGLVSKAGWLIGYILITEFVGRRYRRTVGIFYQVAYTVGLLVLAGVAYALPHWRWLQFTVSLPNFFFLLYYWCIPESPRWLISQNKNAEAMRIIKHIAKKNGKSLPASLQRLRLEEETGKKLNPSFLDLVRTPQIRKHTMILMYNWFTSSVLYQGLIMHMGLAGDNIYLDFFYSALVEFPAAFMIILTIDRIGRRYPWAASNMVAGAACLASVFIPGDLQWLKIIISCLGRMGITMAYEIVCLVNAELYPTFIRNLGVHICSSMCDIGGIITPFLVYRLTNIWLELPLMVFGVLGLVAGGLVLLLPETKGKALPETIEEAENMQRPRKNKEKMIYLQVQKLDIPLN

MAOA = MAOA (Homo sapiens, UniProt P21397); assay: SAFETYscan E/IC50 assay, MAOA; format: biochemical; details: concentration range 0.005 to 100 μM
MAOA, sequence (P21397 whole entry, species assumed, the tested form may be a part): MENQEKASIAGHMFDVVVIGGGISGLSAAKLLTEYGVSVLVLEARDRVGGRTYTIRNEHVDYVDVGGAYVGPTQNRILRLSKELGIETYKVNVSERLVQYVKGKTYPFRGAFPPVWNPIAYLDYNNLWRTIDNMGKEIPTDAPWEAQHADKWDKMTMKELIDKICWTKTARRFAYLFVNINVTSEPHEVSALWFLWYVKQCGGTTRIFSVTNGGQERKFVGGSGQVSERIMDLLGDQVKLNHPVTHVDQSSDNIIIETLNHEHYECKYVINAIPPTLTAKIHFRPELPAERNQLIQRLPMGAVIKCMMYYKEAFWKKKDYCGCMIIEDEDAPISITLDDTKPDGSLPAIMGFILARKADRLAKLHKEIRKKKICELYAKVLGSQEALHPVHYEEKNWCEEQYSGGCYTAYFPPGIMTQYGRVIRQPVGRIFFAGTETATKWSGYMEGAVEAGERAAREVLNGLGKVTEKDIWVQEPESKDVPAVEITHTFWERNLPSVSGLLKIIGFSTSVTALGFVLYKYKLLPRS
Method in brief: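 Contract-laboratory in vitro panel of 78 targets, run in agonist and/or antagonist modes under provider SOPs over 0.005 to 100 μM. Panel formats included enzyme fragment complementation, FLIPR-based cellular assays, kinase binding and enzymatic assays.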

bone marrow of ICR mice = assay: Micronucleus assay in ICR mice; format: in vivo, mouse; details: ICR mice, 1.39, 0.70, and 0.35 mmol/kg/d for 2 days
Method in brief: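 Male ICR mice, 32 in total, were dosed once daily for 2 days: vehicle, 500 or 1000 mg/kg/d (6 per group) or 2000 mg/kg/d (8 mice). Cyclophosphamide monohydrate served as positive control. Bone marrow was collected about 22.5 h after the final dose and scored for micronuclei and for polychromatic to total erythrocytes.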

CYP3A4 = details: human primary hepatocytes, 1, 10, and 100 μM
Excretion in SD rats = format: in vivo, rat
Method in brief: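 Non-GLP study in SD rats given a single IV dose of 0.1 mmol/kg. One group (3/sex) gave urine and feces predose and at 0–4, 4–8, 8–24, 24–48, 48–72, 72–96, 96–120 and 120–144 h. A second group with conscious biliary cannulation gave bile 30 min predose and at 0–1, 1–2, 2–4, 4–6 and 6–8 h. Gd was measured by ICP-MS.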

CYP1A2 = CYP1A2 (Homo sapiens, UniProt P05177); details: 0.01, 0.1, 1, 10, and 100 μM, pooled human liver microsomes 0.5 mg/mL
CYP1A2, sequence (P05177 whole entry): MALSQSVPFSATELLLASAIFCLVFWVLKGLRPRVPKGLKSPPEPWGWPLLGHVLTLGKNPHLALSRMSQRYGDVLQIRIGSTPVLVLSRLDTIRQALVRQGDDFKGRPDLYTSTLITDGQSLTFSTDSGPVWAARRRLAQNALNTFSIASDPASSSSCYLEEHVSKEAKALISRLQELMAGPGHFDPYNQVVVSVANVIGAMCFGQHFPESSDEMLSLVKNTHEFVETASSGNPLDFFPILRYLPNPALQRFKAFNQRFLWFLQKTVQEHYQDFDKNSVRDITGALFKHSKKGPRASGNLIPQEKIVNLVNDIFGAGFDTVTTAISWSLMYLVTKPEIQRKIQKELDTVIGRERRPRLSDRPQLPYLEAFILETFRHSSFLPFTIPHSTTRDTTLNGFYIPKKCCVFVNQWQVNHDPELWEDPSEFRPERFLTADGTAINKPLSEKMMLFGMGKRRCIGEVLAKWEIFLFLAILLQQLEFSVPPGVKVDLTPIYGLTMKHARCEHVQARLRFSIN

[2] = Metabolic stability in CD1 mouse hepatocytes; format: in vitro ADME; details: 2 hours of incubation, LC-MS/MS
[3] = Metabolic stability in beagle dog hepatocytes; format: in vitro ADME; details: 2 hours of incubation, LC-MS/MS
CYP2D6 = CYP2D6 (Homo sapiens, UniProt P10635); assay: CYP2D6 inhibition in human liver microsomes; format: in vitro ADME; details: 0.01, 0.1, 1, 10, and 100 μM, pooled human liver microsomes 0.5 mg/mL
CYP2D6, sequence (P10635 whole entry): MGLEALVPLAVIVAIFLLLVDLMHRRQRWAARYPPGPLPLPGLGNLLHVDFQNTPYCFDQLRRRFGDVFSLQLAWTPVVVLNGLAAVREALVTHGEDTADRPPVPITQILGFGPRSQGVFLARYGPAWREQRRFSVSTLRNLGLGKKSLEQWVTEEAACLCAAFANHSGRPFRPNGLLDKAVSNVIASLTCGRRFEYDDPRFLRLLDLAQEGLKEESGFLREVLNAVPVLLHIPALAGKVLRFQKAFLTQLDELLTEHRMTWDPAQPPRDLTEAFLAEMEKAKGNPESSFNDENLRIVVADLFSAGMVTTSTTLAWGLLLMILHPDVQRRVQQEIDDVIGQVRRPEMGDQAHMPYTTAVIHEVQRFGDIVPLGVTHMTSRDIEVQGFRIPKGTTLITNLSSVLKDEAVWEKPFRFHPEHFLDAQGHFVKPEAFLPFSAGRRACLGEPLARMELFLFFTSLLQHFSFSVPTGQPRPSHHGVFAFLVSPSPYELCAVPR

MATE1 = MATE1 (Homo sapiens, UniProt Q96FL8); assay: MATE1 inhibition, HEK293 cells; format: in vitro ADME; details: 1, 5, 10, 50, and 100 μM
MATE1, sequence (Q96FL8 whole entry): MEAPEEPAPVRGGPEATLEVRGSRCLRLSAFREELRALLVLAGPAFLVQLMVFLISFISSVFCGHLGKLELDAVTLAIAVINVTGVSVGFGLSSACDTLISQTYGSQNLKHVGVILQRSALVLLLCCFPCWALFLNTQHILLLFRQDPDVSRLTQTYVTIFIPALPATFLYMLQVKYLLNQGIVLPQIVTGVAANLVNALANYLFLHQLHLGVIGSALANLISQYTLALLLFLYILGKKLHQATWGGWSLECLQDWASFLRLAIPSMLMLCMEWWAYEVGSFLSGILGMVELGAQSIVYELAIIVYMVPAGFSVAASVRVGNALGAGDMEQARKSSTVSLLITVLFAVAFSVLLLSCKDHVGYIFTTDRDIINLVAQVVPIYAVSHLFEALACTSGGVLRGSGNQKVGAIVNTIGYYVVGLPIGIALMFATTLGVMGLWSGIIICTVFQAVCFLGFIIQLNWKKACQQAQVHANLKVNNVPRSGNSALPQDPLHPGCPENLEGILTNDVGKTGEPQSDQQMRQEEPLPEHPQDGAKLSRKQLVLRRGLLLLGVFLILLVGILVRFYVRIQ

[4] = Plasma protein binding, dog plasma; format: in vitro ADME; details: 37°C, 3 min, 10 kDa ultrafiltration, Gd by ICP-OES, n = 4
Method in brief: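 Test compound at 50, 80 or 110 μM was incubated with human, dog or rat plasma (alongside HSA 40 mg/mL and PBS) at 37°C for 3 min. Mixtures were kept overnight and centrifuged to remove insolubles. Gd was measured by ICP-OES, and the binding ratio was taken as bound over total concentration.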

Gd = format: physicochemical; details: HPLC-UV
Method in brief: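 Test compound at 0.25 mM (final) was incubated with 0.25 mM DOTA, DTPA, HP-DO3A or EDTA, or with 0.50 mM ZnCl₂. Buffers were 0.05 M acetate pH 5 or 0.05 M Tris pH 7.4, at room temperature (25°C) or 37.5°C, for up to 30 days. Intact compound remaining was measured by HPLC-UV (C18; 0.08% TFA acetonitrile/water).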

[5] = test system: 78 common biological targets; assay: SAFETYscan 78-target panel; format: biochemical; details: 0.005 to 100 μM
CYP2C9 = CYP2C9 (Homo sapiens, UniProt P11712); assay: CYP2C9 inhibition in human liver microsomes; details: 0.01, 0.1, 1, 10, and 100 μM, pooled human liver microsomes 0.5 mg/mL
CYP2C9, sequence (P11712 whole entry): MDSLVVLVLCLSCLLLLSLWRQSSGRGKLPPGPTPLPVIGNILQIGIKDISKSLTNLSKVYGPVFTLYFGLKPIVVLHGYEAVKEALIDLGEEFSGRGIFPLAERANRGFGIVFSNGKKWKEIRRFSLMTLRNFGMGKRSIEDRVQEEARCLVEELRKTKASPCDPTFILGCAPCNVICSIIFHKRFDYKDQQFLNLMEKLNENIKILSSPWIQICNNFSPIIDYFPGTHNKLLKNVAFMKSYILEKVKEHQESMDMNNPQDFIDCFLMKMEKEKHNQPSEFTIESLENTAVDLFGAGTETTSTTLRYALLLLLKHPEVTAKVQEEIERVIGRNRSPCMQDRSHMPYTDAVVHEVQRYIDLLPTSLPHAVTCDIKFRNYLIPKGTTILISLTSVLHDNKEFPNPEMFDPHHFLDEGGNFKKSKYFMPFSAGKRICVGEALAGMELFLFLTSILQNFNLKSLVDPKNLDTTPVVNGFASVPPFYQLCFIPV

SD rats = assay: Single and repeated dose toxicity and toxicokinetics in SD rats; format: in vivo, rat; details: for NOAEL: SD rats; for accumulation ratio AUC0–24h (D14)/AUC0–24h (D1) of Gd: 14 days
Method in brief: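 GLP study in SD rats aged 6–7 weeks (M 200–246 g, F 175–224 g). […] Clinical observation, organ weights and macro/microscopic histopathology were done. Plasma exposure (AUC0–24h, C0) was taken on D1 and D14, with accumulation ratio AUC0–24h(D14)/AUC0–24h(D1) of Gd.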

OAT3 = OAT3 (Homo sapiens, UniProt Q8TCC7); assay: OAT3 inhibition, HEK293 cells; format: in vitro ADME; details: 1, 5, 10, 50, and 100 μM

BCRP, sequence (Q9UNQ0 whole entry): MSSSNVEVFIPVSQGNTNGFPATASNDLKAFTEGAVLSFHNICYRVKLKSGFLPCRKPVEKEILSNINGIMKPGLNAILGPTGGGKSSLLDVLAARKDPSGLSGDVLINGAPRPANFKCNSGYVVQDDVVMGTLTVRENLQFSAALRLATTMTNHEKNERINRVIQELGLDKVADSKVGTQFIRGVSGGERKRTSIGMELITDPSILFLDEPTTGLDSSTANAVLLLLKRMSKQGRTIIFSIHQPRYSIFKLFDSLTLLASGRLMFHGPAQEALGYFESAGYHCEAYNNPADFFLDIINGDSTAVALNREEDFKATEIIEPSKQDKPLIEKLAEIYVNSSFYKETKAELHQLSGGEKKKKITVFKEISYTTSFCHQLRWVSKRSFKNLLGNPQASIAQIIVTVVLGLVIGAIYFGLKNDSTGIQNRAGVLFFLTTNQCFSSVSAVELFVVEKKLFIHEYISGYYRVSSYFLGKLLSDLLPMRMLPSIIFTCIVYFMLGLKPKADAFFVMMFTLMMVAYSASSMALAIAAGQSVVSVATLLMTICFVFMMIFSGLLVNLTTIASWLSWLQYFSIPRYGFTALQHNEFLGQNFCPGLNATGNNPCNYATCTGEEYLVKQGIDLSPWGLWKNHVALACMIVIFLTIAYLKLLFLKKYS

## ZD2-N3-Gd(HP-DO3A) [MT218]
CYP2B6
  inhibition of CYP2B6 activity: did not inhibit
BCRP
  inhibition of BCRP transporter activity: no inhibition potential
OATP1B3
  inhibition of OATP1B3 transporter activity: no inhibition potential
CYP2C19
  inhibition of CYP2C19 activity: did not inhibit
[1]; 0.02 mmol/kg IV
  CNR: 0.88 ± 0.06
[1]; 0.04 mmol/kg IV
  CNR: 1.13 ± 0.38
OCT2
  inhibition of OCT2 transporter activity: no inhibition potential
MAOA
  inhibition rate: 10.21%
Bone marrow of ICR mice
  incidence of micronuclei vs vehicle control: no significant increase
  ratio of polychromatic erythrocytes to total erythrocytes: no significant decrease
CYP3A4
  induction of mRNA expression of CYP3A4: did not induce
  induction on enzyme activity of CYP3A4: no induction
Excretion in SD rats; SD rats, 0.1 mmol/kg single IV, within 6 days, ICP-MS
  total excretion of injected Gd in bile, feces, and urine: 100.01% ± 10.85% of the injected dose
Excretion in SD rats; rats, single dose, within the first 8 hours postinjection
  injected dose excreted in urine: Greater than 80%
CYP1A2
  inhibition of CYP1A2 activity: did not inhibit
[2]
  remaining MT218: 50.6%
[3]
  remaining MT218: 41.0%
CYP2D6
  inhibition of CYP2D6 activity: did not inhibit
MATE1
  inhibition of MATE1 transporter activity: no inhibition potential
[4]; 50 μM
  binding ratio to plasma proteins: 29.10%
[4]; 80 μM
  binding ratio to plasma proteins: 26.91%
[4]; 110 μM
  binding ratio to plasma proteins: 48.44%
Gd; pH 5 (0.05 M acetate), 25°C
  duration of chelation stability: at least 30 days
Gd; pH 5, 37.5°C, 0.50 mM ZnCl2, at least 30 days
  dissociation of MT218 in the presence of Zn(II) ions: did not cause dissociation
Gd; pH 5, 37.5°C, acetate buffer
  stability of MT218: stable
Gd; pH 5, 37.5°C, with 0.25 mM DOTA, DTPA, HP-DO3A or EDTA
  stability of MT218 in the presence of free chelating ligands: Loss of MT218 was observed
[5]
  target-specific secondary pharmacologic activity: did not exhibit any notable target-specific secondary pharmacologic activity
CYP2C9
  inhibition of CYP2C9 activity: did not inhibit
SD rats; repeated daily IV dose for 14 days
  NOAEL: 0.46 mmol/kg/day
SD rats; single IV dose
  NOAEL: 1.39 mmol/kg
SD rats; female rats, high dose 1.39 mmol/kg/d IV
  accumulation ratio AUC0–24h (D14)/AUC0–24h (D1) of Gd: 1.22
SD rats; female rats, low dose 0.15 mmol/kg/d IV
  accumulation ratio AUC0–24h (D14)/AUC0–24h (D1) of Gd: 1.41
SD rats; female rats, medium dose 0.46 mmol/kg/d IV
  accumulation ratio AUC0–24h (D14)/AUC0–24h (D1) of Gd: 1.61
SD rats; male rats, high dose 1.39 mmol/kg/d IV
  accumulation ratio AUC0–24h (D14)/AUC0–24h (D1) of Gd: 1.31
SD rats; male rats, low dose 0.15 mmol/kg/d IV
  accumulation ratio AUC0–24h (D14)/AUC0–24h (D1) of Gd: 1.52
SD rats; male rats, medium dose 0.46 mmol/kg/d IV
  accumulation ratio AUC0–24h (D14)/AUC0–24h (D1) of Gd: 1.49
SD rats; rats, any dose group, up to 1.39 mmol/kg/d
  mortality or moribundity: no mortality or morbidity; also recorded: No mortality or moribundity
SD rats; rats, any dose level
  clinical observations (body weight, food consumption, temperature, ophthalmoscopy, hematology, coagulation, clinical chemistry, urinalysis): No MT218-related changes
SD rats; rats, low and medium repeated-dosing groups (0.15, 0.46 mmol/kg/d)
  pathological findings: No such abnormality
SD rats; rats, single dose 1.39 mmol/kg
  pathological findings: no MT218-related macroscopic and microscopic abnormality
OAT3
  inhibition of OAT3 transporter activity: no inhibition potential
